Assays:
[1] = test system: 3′-phosphoadenosine 5′-phosphosulfate synthase 1 (PAPSS1) mRNA; test: Real-time RT-PCR of PAPSS1 steady-state mRNA in treated TE 671 cells; type: cell-based, human; settings: 24 hr, 0.005–0.5 μM, ΔΔCt method, HPRT1 internal standard
In short: (§1)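 TE 671 cells were pre-grown 72 hr in phenol red–free DMEM, plated at 4 ×10⁴ cells/well in 10% dialyzed FCS medium, equilibrated 24 hr, and dosed 24 hr (DMSO carrier, quadruplicate per dose). Total RNA (1 μg) was reverse-transcribed with poly T primers for 60 min at 42°C. SYBR Green qPCR used 60°C annealing, 44 cycles and a melt curve, with samples in quadruplicate; mean ± SE.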

[2] = test system: sulfite oxidase (SUOX) mRNA; test: Real-time RT-PCR of SUOX steady-state mRNA in treated TE 671 cells; type: cell-based, human; settings: 24 hr, 0.005–0.5 μM, ΔΔCt method, HPRT1 internal standard
In short: as §1

[3] = test system: cysteine dioxygenase type I (CDO1) mRNA; test: Real-time RT-PCR of CDO1 steady-state mRNA in treated TE 671 cells; type: cell-based, human; settings: 24 hr, 0.005–0.5 μM, ΔΔCt method, HPRT1 internal standard
In short: as §1

[4] = target: T1, human DHEA sulfotransferase (SULT 2A1) (Homo sapiens, UniProt Q06520); test: Inhibition of sulfation of tritiated DHEA by SULT 2A1 in human liver cytosol; type: biochemical
T1 sequence (Q06520 1-285): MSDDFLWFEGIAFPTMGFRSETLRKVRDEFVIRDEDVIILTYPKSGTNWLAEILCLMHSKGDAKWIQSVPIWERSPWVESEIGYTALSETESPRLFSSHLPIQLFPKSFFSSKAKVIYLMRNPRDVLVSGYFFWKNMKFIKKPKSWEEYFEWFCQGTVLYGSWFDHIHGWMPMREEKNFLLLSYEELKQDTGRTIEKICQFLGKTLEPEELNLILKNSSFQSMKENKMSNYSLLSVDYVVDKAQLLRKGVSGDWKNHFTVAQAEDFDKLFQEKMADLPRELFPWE

SULT 2A1 = settings: read-out: Km of SULT 2A1 for DHEA; ref Chang et al. 2001; cited from earlier work

| Molecule | PAPSS1 mRNA expression level relative to undosed control [1] | SUOX mRNA expression level relative to undosed control [2] | CDO1 mRNA expression level relative to undosed control [3] | Ki [4] | Km (SULT 2A1) |
| --- | --- | --- | --- | --- | --- |
| Oc1ccc(Cl)cc1Cl [2,4-dichlorophenol] | did not show significant decreases | did not show significant decreases | did not show significant decreases |  |  |
| Cc1cc(O)ccc1Cl [4-chloro-3-methylphenol] | did not show significant decreases | did not show significant decreases | did not show significant decreases |  |  |
| CCCCCCCCCc1ccc(O)cc1 [4-n-Nonylphenol, 4-n-nonylphenol] | very significant dose-dependent decrease |  |  | 10.5 ± 0.6 µM |  |
| CC(C)(C)CC(C)(C)c1ccc(O)cc1 [4-tert-Octylphenol, 4-tert-octylphenol] |  |  |  | 2.8 ± 0.1 µM |  |
| CC(C)(c1ccc(O)cc1)c1ccc(O)cc1 [Bisphenol A, bisphenol A] |  |  |  | 16.3 ± 0.8 µM |  |
| C[C@]12CC[C@H](O)CC1=CC[C@@H]1[C@@H]2CC[C@]2(C)C(=O)CC[C@@H]12 [DHEA, dehydroepiandrosterone] |  |  |  |  | ~2 µM |
| CCCCOC(=O)c1ccccc1C(=O)OCCCC [Dibutyl phthalate, dibutyl phthalate] |  |  |  | 21.5 ± 1.4 µM |  |
| CC(C)CCCCCCCOC(=O)c1ccccc1C(=O)OCCCCCCCC(C)C [Diisodecyl phthalate, diisodecyl phthalate] | clear decreasing trend |  |  |  |  |
| CCCCC(CC)COC(=O)c1ccccc1C(=O)OCC(CC)CCCC (stereo not drawn) [bis(2-ethylhexyl)phthalate] | significant dose-dependent decreases | significant dose-dependent decreases |  |  |  |
| bisphenol A dimethacrylate | decreased in a dose-dependent manner | decreased in a dose-dependent manner | did not affect |  |  |

From article PMC2174413 (Environmental Health Perspectives, 2007)
